Assay results as given in article PMC4734807 (International Journal of Nanomedicine, 2016).

Legend:
HepG2 cells = experiment: Cell apoptosis, Annexin V-FITC/PI flow cytometry; format: cell-based, human; details: 24 hours
Method in brief: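 HepG2 cells grown in high-glucose DMEM with 10% FBS and 1% antibiotics at 37°C, 5% CO2. Seeded at 2×10^5 cells/mL and incubated 24 h. Then exposed 24 h to nanoparticle suspension or drug solution at 1.2, 5 and 20 μg/mL RBG-equivalent, with 5-fluorouracil 20 μg/mL as control. Cells washed in cold PBS and stained with Annexin V-FITC/PI in binding buffer, 15 min at room temperature, then read by flow cytometry.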

HCa-F cells = experiment: In vivo therapeutic effect in HCa-F solid tumor-bearing mice; details: for IR (tumor growth inhibition rate) / Number of natural deaths / Tumor weight / Volume growth (incremental tumor volume): 2 mg/kg iv once per day for 7 days; for IR (tumor growth inhibition rate): by tumor weight; for Number of natural deaths: eight mice per group; for Tumor weight / Volume growth (incremental tumor volume): n=8
Method in brief: (§1)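 Male mice, 6 weeks, implanted subcutaneously in the right axilla with washed HCa-F ascites cells (2.0–2.3×10^7 cells/mL, 0.01 mL/g). At a longest tumour diameter of about 14–16 mm, mice randomised to six groups of eight. Dosing 2 mg/kg RBG-equivalent (5-fluorouracil 2 mg/kg) by tail vein, daily for 7 days, in 20% PEG400/saline vehicle. Volume V=a²×b/2 measured before and after dosing. Tumours weighed; IR from mean weights versus vehicle control. Tumour RBG measured in saline homogenates.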

[1] = test system: various malignant tumors, such as human hepatocellular carcinoma cells (Bel7402) and human cervical carcinoma cells (HeLa); details: e.g. Bel7402, HeLa; cited from earlier work
In vitro drug release = format: physicochemical; details: raw RBG
LD50 = experiment: LD50; design: species or system mice; details: male, Kunming, mouse, in vivo, iv
[2] = In vivo RBG concentrations in plasma and organs, liver-targeting indexes; design: species or system Kunming mice; details: for AUC: iv
Method in brief: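 Male Kunming mice, 6 weeks, about 20.9 g, fasted overnight. Single tail-vein dose of 2 mg/kg RBG-equivalent, given as sonicated nanoparticle suspension or as solution, both in 20% PEG400/saline. Ten mice per group sampled at 0.08–24 h: cardiac blood, liver, heart, spleen, lung and kidney. RBG measured by RP-HPLC. AUC0–24 h by trapezoid method. Re is the AUC ratio of formulation to solution; Te is the liver AUC over the non-target organ AUC.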

[3] = In vivo therapeutic effect in HCa-F solid tumor-bearing mice; details: male, mouse, tumor, intravenous, 2 mg/kg
Method in brief: as §1

## O=c1[nH]cc(F)c(=O)[nH]1 [FS, 5-fluorouracil]
HepG2 cells; 20 μg/mL
  Cell ratio, apoptotic cells: 14.2±1.2%
  Cell ratio, necrotic cells: 22.3±1.6%
  Cell ratio, survival cells: 63.5±2.0%
HCa-F cells
  IR (tumor growth inhibition rate): 37.19%
  Number of natural deaths: 1
  Tumor weight: 3.26 ± 0.74 g
  Volume growth (incremental tumor volume): 3.05±0.72 ^* cm^3

## C[C@]12CC[C@H](O)C[C@H]1CC[C@@H]1[C@@H]2CC[C@]2(C)[C@@H](c3ccc(=O)oc3)C[C@H]3O[C@]132 [RBG, Resibufogenin]
[1]
  IC50: 0.001 to 0.05 µM
In vitro drug release
  Release in the first 2 days: 98.78%

## C[C@]12CC[C@H](O)C[C@H]1CC[C@@H]1[C@@H]2CC[C@]2(C)[C@@H](c3ccc(=O)oc3)C[C@H]3O[C@]132 [RS, Resibufogenin]
LD50
  LD50: 18.9 mg/kg
HepG2 cells; 1.2 μg/mL
  Cell ratio, apoptotic cells: 21.8±1.5%
  Cell ratio, necrotic cells: 1.6±0.8%
  Cell ratio, survival cells: 76.6±2.2%
HepG2 cells; 5 μg/mL
  Cell ratio, apoptotic cells: 33.6±1.6 %
  Cell ratio, necrotic cells: 0.6±0.5%
  Cell ratio, survival cells: 65.8±2.7%
HepG2 cells; 20 μg/mL
  Cell ratio, apoptotic cells: 45.4±1.7 %
  Cell ratio, necrotic cells: 0.4±0.4%
  Cell ratio, survival cells: 54.2±1.9%
[2]; AUC liver / AUC heart
  Te (targeting efficiency), liver versus heart: 0.6
[2]; AUC liver / AUC kidney
  Te (targeting efficiency), liver versus kidney: 0.8
[2]; AUC liver / AUC lung
  Te (targeting efficiency), liver versus lung: 0.8
[2]; AUC liver / AUC spleen
  Te (targeting efficiency), liver versus spleen: 1.0
[2]; liver versus plasma and other organs
  Te (targeting efficiency), overall statement: < 1
[2]; male, Kunming, mouse, heart, 2 mg/kg
  AUC: 3.7 ± 0.9 µg·h/mL
[2]; male, Kunming, mouse, kidney, 2 mg/kg
  AUC: 2.7 ± 1 µg·h/mL
[2]; male, Kunming, mouse, liver, 2 mg/kg
  AUC: 2.1 ± 0.9 µg·h/mL
[2]; male, Kunming, mouse, liver/plasma, intravenous, 2 mg/kg
  Kp: 0.1
[2]; male, Kunming, mouse, lung, 2 mg/kg
  AUC: 2.5 ± 0.8 µg·h/mL
[2]; male, Kunming, mouse, plasma, 2 mg/kg
  AUC: 18.6 ± 2.1 µg·h/mL
[2]; male, Kunming, mouse, spleen, 2 mg/kg
  AUC: 2.2 ± 0.6 µg·h/mL
[2]; mice, iv 2 mg/kg RBG
  Retention (slow release) time of RBG in liver: 1 h
HCa-F cells
  IR (tumor growth inhibition rate): 31.60%
  Number of natural deaths: 2
  Tumor weight: 3.55 ± 0.71 g
  Volume growth (incremental tumor volume): 3.16±0.78 cm^3
HCa-F cells; after 7 days of administration, n=6
  MRBG in tumor: 0.19 ± 0.08 µg
[3]
  concentration at 7 days: 50 ± 20 ng/g
